E coli RNAP – Escherichia coli RNA polymerase inhibition; P0A8V2; E. coli RNA polymerase, fluorescence transcription assay; inhibition, %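 (tested at 10 µM)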; hit rate 0.2% among 62,000; AID 559; in the data active = inhibition above about 20%;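 note: 0% = enzyme without compound and 100% = no enzyme blank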
AP complement – alternative pathway complement inhibition, orthogonal assay; Human serum alternative complement pathway, LPS-coated ELISA, C3 deposition; tested in compound mixtures; inhibition, % at 5 µM; hit rate 0.08% among 62,000; AID 1235;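 active = inhibition above 30% in each of the two pooled mixtures holding the compound, so the lower value exceeds 30%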;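 note: 0% = serum in Mg-EGTA without compound and 100% = EDTA serum blank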
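Test system: human serum alternative complement pathway, C3 deposition on LPS-coated wells; also added: Plate-bound LPS; doses: 5 µM per compound in ten-compound mixtures; schedule: 1 h at 37 °C; detection: Anti-C3 ELISA, OD 450 nm; evaluation: percent inhibition of C3 deposition onto LPS; repeats: two pool placements per compound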
BAP1 inh – inhibitors of human BAP1 deubiquitinase; hit rate 0.48% among 72,000; calls only at 20 µM; Q92560; recombinant BAP1, Ub-AMC hydrolysis fluorescence kinetic; active compounds read low;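 active = activity remaining at or below 50% of control, provided the compound also passes the data quality filters; inactive = the rest, including low values that fail the filters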;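 note: 100% = DMSO wells rate and 0% = substrate alone blank rate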
BAP1 inh confirm – confirmation of human BAP1 enzyme inhibitors; shares compounds with BAP1 inh; purified BAP1, Ub-ethyl ester hydrolysis, HPLC; active compounds read low; % of control activity, % at 20 µM; hit rate 8% among 310; AID 753;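 active = percent of control activity at or below 60%; inconclusive = HPLC trace unusable from injection failure or solvent front hiding peaks; inactive = the rest, plus ubiquitin peak ratio over a set limit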
* hit, by the source's call. The list is not random: actives were taken first. Their share in the collection is about 0.66%.

Results for CCN(CC)CCNC(=O)c1cc2c(-c3ccc(Cl)cc3)nn(C)c2s1 ?
E coli RNAP: -2; AP complement: 16; BAP1 inh: inactive

What do the screens show for `Cc1ccc(-c2cn(S(=O)(=O)c3cccc4nsnc34)nc2N)cc1`?
E coli RNAP: -3; AP complement: -4; BAP1 inh: inactive

What do the screens show for `COc1ccc(-c2cc(C(F)(F)F)n3nc(C(=O)O)cc3n2)cc1OC`?
E coli RNAP: 1; AP complement: 5; BAP1 inh: inactive

How did COc1ccc(CC(=O)Nc2ccc(-c3noc(-c4cccc(OC)c4)n3)cc2)cc1 do in these assays?
E coli RNAP: 0; AP complement: 19; BAP1 inh: active; BAP1 inh confirm: 77

How did O=C(NCc1ccco1)c1cc2n(n1)C(C(F)(F)F)CC(c1ccc(Br)cc1)N2 (stereo not given) do in these assays?
E coli RNAP: 10; AP complement: -2; BAP1 inh: active; BAP1 inh confirm: inconclusive

Results for O=C(Nc1nc2c(s1)CCCC2)c1ccc(-c2ccccc2)cc1 ?
BAP1 inh: inactive

What do the screens show for `COc1ccc(-n2nc3cc(C)c(NC(=O)c4cc(Cl)ccc4OC)cc3n2)cc1`?
BAP1 inh: inactive

How did Nc1c(C(=O)c2cccs2)oc2ccccc12 do in these assays?
E coli RNAP: 1; AP complement: 3; BAP1 inh: inactive

Results for CCn1c2ccccc2c2cc(NC(=O)CSc3nnc(C4CC4)n3Cc3ccco3)ccc21 ?
E coli RNAP: 5; AP complement: 18; BAP1 inh: active; BAP1 inh confirm: 100

How did COc1ccc([N+](=O)[O-])cc1NC(=O)c1ccc(S(=O)(=O)N(C)c2ccccc2)cc1 do in these assays?
BAP1 inh: inactive

Results for N#Cc1c(/N=C/c2ccco2)oc(-c2ccccc2)c1-c1ccccc1 ?
E coli RNAP: 3; AP complement: 1; BAP1 inh: active; BAP1 inh confirm: inconclusive

What do the screens show for `Cc1ccc(CC2SC(=O)NC2=O)cc1Cl` (stereo not given)?
E coli RNAP: 8; AP complement: -2; BAP1 inh: inactive

How did c1ccc(-c2cc(-c3nn4c(-c5ccco5)nnc4s3)c3ccccc3n2)cc1 do in these assays?
E coli RNAP: 2; AP complement: 6; BAP1 inh: active; BAP1 inh confirm: 109

What do the screens show for `COc1ccc2ccccc2c1C1NC(=S)NC(C)=C1C(=O)Nc1ccccc1C` (stereo not given)?
BAP1 inh: inactive

How did Cn1ccnc1SCC(=O)Nc1ccc2c(c1)COC2=O do in these assays?
E coli RNAP: 10; AP complement: 11

How did CCCCNc1cc(C(=O)O)cc(S(N)(=O)=O)c1Oc1ccccc1 do in these assays?
E coli RNAP: 6; AP complement: 2

How did Nc1cc(C(=O)O)ccc1NC(=O)c1ccccc1 do in these assays?
BAP1 inh: inactive

How did O=C(Nc1ccccc1)C1=C(O)CC(c2ccco2)CC1=Nc1ccccc1 (stereo not given) do in these assays?
E coli RNAP: 3; AP complement: 17; BAP1 inh: inactive

Results for CC(C)(C)n1nnnc1C(c1ccccc1F)N(Cc1ccco1)CC1CCCO1 (stereo not given) ?
E coli RNAP: 2; AP complement: -3; BAP1 inh: inactive

How did Cc1ccccc1OCCSc1nc2ccccc2[nH]1 do in these assays?
BAP1 inh: inactive

Results for Cc1ccc2cc3c(NC(=O)c4ccco4)nn(CC(C)C)c3nc2c1 ?
E coli RNAP: -4; AP complement: -1; BAP1 inh: active; BAP1 inh confirm: 109

How did C/C=C/Cn1c(SCCCc2ccccc2)nc2c1c(=O)[nH]c(=O)n2C do in these assays?
E coli RNAP: 4; AP complement: 7; BAP1 inh: inactive

Results for Cc1ccc(Nc2nc(N)nc(CN3CCCCCC3)n2)cc1 ?
E coli RNAP: 6; AP complement: 2; BAP1 inh: inactive

How did COc1cccc2cc(C(=O)Nc3ccc(F)cc3)c(=Nc3sc4c(c3C#N)CCCC4)oc12 do in these assays?
BAP1 inh: inactive

How did C=CCn1c(COc2cccc(C)c2)nnc1SCC(=O)NC(=O)NCc1ccco1 do in these assays?
E coli RNAP: 3; AP complement: 14; BAP1 inh: active; BAP1 inh confirm: 137

Results for Cc1ccc([N+](=O)[O-])cc1NC(=O)c1cncc(Br)c1 ?
BAP1 inh: inactive

What do the screens show for `COC(=O)c1cc2nc(-c3ccc(OC)c(OC)c3)cc(C(F)(F)F)n2n1`?
E coli RNAP: 3; AP complement: 7; BAP1 inh: active; BAP1 inh confirm: 129

How did O=C(Nc1ccc2c3c(cccc13)CC2)c1ccc(S(=O)(=O)N2CCc3ccccc3C2)cc1 do in these assays?
BAP1 inh: inactive

How did CCOc1ccccc1OCCn1nnc2ccccc21 do in these assays?
E coli RNAP: 6; AP complement: 6; BAP1 inh: active; BAP1 inh confirm: 105
